Assay: Displacement of [125I]-IMPY from amyloid beta (1 to 42) fibrils after 2 hrs by gamma-counting analysis
In short: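 Competition binding with aggregated Aβ1-42 fibrils and [125I]IMPY (60000−100000 cpm/100 μL) in 0.05% BSA (1 mL total); inhibitors 10⁻⁴−10^−8.5 M in ethanol. Incubated 37 °C for 2 h, then GF/B vacuum filtration with PBS (0.02 M, pH 7.4) washes and γ counting. Three repeats; IC50 converted to Ki by Cheng−Prusoff.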

| Compound | Ki [nM] |
| --- | --- |
| CN(C)c1ccc(-c2nc3ccc(OCCF)cc3s2)cn1 | 2.7 |
| CN(C)c1ccc(-c2nc3ccc(OCCOCCF)cc3s2)cn1 | 4.6 |

— ChEMBL document CHEMBL2177098, “Synthesis and evaluation of novel ¹⁸F labeled 2-pyridinylbenzoxazole and 2-pyridinylbenzothiazole derivatives as ligands for positron emission tomography (PET) imaging of β-amyloid plaques” (J Med Chem, 2012)
